In ChEMBL document CHEMBL4834437, “Improvement of Oral Bioavailability of Pyrazolo-Pyridone Inhibitors of the Interaction of DCN1/2 and UBE2M” (J Med Chem, 2021) one finds Activity and Cmax data, which are given here for one compound.

A short description of data set [1]: Toxicity in C57BL/6 mouse assessed as adverse effect at 50 mg/kg, po administered as single dose measured after 48 hrs. Conditions: in vivo. It is filed as organism-based. In outline:
(§1)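 Mice were watched for adverse reactions for 48 h after a single iv (15 mg/kg) or oral (50 mg/kg) dose. Vehicle was EtOH/PG/PEG/PBS (10/10/40/39, pH 7.4) with 1% (w/v) […]-β-cyclodextrin.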

Data set [2] is described as follows: Toxicity in C57BL/6 mouse assessed as adverse effect at 15 mg/kg, iv administered as single dose measured after 48 hrs. Format: organism-based. Conditions: in vivo. The method, boiled down: as §1
For data set [3] the following is noted: mouse, in vivo, po, 50 mg/kg, 24 h.

With `CCN1C(=O)[C@@H](NC(=O)c2cccc(C)c2)[C@@H](c2ccc(F)cc2)c2c(C)nn(-c3ccccc3)c21` (relative stereo), the Activity entry in data set [1] and in data set [2] was “Non-Toxic” each time. The compound further yielded a Cmax in data set [3] of 360 nM.
